Assay results as given in ChEMBL document CHEMBL4041497, “Isolation of Phorbol Esters from Euphorbia grandicornis and Evaluation of Protein Kinase C- and Human Platelet-Activating Effects of Euphorbiaceae Diterpenes” (J Nat Prod, 2016).
Calls of active or inactive are those of the source.

Assays:
[1] = biological target: T1, Protein kinase C (PKC) (Homo sapiens) (UniProt O94806+P41743+P17252+P05129+Q05655+P05771+Q05513+Q02156+P24723+Q15139+Q04759); assay: Activation of PKC in human platelet assessed as induction of platelet aggregation at 10 uM measured within 15 mins by tribidimetric method
Method in brief: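 Washed human platelets in Tyrode's solution (2 mM Ca2+, 11.1 mM glucose, 3.5 mg/mL BSA) at 3 × 10^8 platelets/mL, prewarmed 3 min at 37 °C, then given compound or DMSO vehicle with fast shaking (20 Hz) at 37 °C. Aggregation read turbidimetrically as maximal rise in light transmission at 450 nm within 15 min. Means ± SEM, n = 3.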

Protein kinase C (PKC) = assay: Activation of PKC in human platelet assessed as induction of platelet aggregation measured within 15 mins by tribidimetric method
[2] = biological target: T1, Protein kinase C (PKC) (Homo sapiens); assay: Activation of PKC in human platelet assessed as increase in platelet secretion by measuring ATP release at 0.1 uM measured after 5 mins by luciferin-luciferase assay
Method in brief: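 Tyrode's-suspended washed human platelets (3 × 10^8/mL; Ca2+ 2 mM, glucose 11.1 mM, BSA 3.5 mg/mL). Prewarmed 3 min at 37 °C, then incubated 5 min at 37 °C with compound or DMSO vehicle. Spun 1 min at 4 °C; released ATP in supernatant read by luciferin–luciferase reaction. Means ± SEM, n = 3.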

[3] = biological target: T1, Protein kinase C (PKC) (Homo sapiens); assay: Activation of PKC in human platelet assessed as phosphorylation of AKT at ser-308 at 0.1 uM measured after 10 mins by Western blot analysis
Method in brief: (§1)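 Washed human platelets were prewarmed 3 min at 37 °C and exposed to compound for 10 min. They were lysed directly in 2× SDS sample buffer and boiled 5 min, then run on SDS-PAGE. Immunoblots used phospho-specific antibodies (phospho-Ser PKC substrate, p-Akt Ser308, p-ERK, p-p38, p-VASP, p-PKD, p-MARCKS) with HRP anti-rabbit and chemiluminescence. GAPDH served as loading control.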

[4] = biological target: T1, Protein kinase C (PKC) (Homo sapiens); assay: Activation of PKC in human platelet assessed as phosphorylation of VASP at 0.1 uM measured after 10 mins by Western blot analysis; method in brief: as §1
[5] = biological target: T1, Protein kinase C (PKC) (Homo sapiens); assay: Activation of PKC in human platelet assessed as phosphorylation of p38 at 0.1 uM measured after 10 mins by Western blot analysis; method in brief: as §1
[6] = biological target: T1, Protein kinase C (PKC) (Homo sapiens); assay: Activation of PKC in human platelet assessed as phosphorylation of PKD at 0.1 uM measured after 10 mins by Western blot analysis; method in brief: as §1
[7] = biological target: T1, Protein kinase C (PKC) (Homo sapiens); assay: Activation of PKC in human platelet assessed as phosphorylation of MARCK at 0.1 uM measured after 10 mins by Western blot analysis; method in brief: as §1
[8] = biological target: T1, Protein kinase C (PKC) (Homo sapiens); assay: Activation of PKC in human platelet assessed as phosphorylation of ERK at 0.1 uM measured after 10 mins by Western blot analysis; method in brief: as §1
[9] = biological target: T1, Protein kinase C (PKC) (Homo sapiens); assay: Activation of PKC in human platelet assessed as phosphorylation of PKC substrates at 0.1 uM measured after 10 mins by Western blot analysis; method in brief: as §1
[10] = biological target: Protein kinase C alpha type (Homo sapiens) (UniProt P17252); assay: Induction of PKC-alpha translocation from cytosol to plasma membrane in human platelet at 0.1 uM measured after 1 min by Western blot analysis
Method in brief: (§2)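 Platelets were treated with compound for 1 min, then lysed with 0.1% digitonin (4 °C, 3 min) and spun at 14 000 rpm for 10 min; the supernatant was the cytosol. The pellet was extracted with 1% Triton X-100 and respun; that supernatant was the membrane fraction. Both fractions were immunoblotted for PKC-α, -β, -δ and -θ.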

[11] = biological target: Protein kinase C beta type (Homo sapiens) (UniProt P05771); assay: Induction of PKC-beta1 translocation from cytosol to plasma membrane in human platelet at 0.1 uM measured after 1 min by Western blot analysis; method in brief: as §2
Sequence of Protein kinase C beta type (Homo sapiens) (P05771 2-671 limits assumed): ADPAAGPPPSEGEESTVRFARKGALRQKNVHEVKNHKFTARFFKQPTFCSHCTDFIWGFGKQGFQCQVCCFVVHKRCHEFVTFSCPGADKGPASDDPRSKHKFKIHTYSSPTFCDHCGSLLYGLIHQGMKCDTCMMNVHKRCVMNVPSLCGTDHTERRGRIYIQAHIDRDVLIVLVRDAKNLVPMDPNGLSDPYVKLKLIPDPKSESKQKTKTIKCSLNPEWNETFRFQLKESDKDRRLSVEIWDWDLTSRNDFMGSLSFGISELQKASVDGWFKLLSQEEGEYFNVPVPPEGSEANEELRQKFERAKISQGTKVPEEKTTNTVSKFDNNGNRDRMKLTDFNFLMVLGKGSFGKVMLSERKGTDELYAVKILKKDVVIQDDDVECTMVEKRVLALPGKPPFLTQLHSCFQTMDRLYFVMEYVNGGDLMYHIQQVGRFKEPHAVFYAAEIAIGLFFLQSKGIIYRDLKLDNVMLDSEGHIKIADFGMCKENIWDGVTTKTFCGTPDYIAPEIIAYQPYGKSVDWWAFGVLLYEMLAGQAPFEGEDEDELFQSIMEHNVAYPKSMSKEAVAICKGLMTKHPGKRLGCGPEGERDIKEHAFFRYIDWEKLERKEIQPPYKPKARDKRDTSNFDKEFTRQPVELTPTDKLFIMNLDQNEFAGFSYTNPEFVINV

[12] = biological target: Protein kinase C delta type (Homo sapiens) (UniProt Q05655); assay: Induction of PKC-delta translocation from cytosol to plasma membrane in human platelet at 0.1 uM measured after 1 min by Western blot analysis; method in brief: as §2
Sequence of Protein kinase C delta type (Homo sapiens) (Q05655 whole entry, looked up): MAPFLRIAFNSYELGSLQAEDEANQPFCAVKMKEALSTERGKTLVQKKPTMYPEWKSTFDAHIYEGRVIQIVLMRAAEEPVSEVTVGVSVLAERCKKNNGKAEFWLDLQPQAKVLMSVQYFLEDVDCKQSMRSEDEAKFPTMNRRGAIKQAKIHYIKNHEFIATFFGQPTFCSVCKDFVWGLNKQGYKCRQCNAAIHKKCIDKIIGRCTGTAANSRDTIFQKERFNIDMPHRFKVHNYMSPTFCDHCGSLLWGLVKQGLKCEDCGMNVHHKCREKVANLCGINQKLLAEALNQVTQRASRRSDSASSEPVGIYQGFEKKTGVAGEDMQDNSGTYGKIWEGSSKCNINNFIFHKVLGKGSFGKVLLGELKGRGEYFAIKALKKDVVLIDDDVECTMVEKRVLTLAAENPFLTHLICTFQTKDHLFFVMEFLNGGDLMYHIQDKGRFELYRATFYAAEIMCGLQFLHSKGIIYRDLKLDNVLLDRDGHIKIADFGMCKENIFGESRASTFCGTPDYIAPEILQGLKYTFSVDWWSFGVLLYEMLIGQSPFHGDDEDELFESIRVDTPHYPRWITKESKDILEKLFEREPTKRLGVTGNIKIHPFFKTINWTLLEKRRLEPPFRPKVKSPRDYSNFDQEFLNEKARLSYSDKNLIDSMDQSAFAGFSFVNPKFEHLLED

[13] = biological target: T1, Protein kinase C (PKC) (Homo sapiens); assay: Activation of PKC in human platelet assessed as increase in platelet secretion by measuring ATP release at 0.1 uM in presence of PKC inhibitor GF109203X measured after 5 mins by luciferin-luciferase assay
Method in brief: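 Washed human platelets at 3 × 10^8/mL in Tyrode's with Ca2+ 2 mM, glucose 11.1 mM and BSA 3.5 mg/mL. Prewarmed 3 min at 37 °C, then preincubated 3 min with GF109203X 1 μM before compound. After 5 min at 37 °C, spun at 4 °C; supernatant ATP measured by luciferin–luciferase bioluminescence. Means ± SEM, n = 3.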

[14] = biological target: T1, Protein kinase C (PKC) (Homo sapiens); assay: Activation of PKC in human platelet assessed as reduction in phosphorylation of PKC substrates at 0.1 uM in presence of PKCalpha/beta inhibitor Go6976 measured after 10 mins by Western blot analysis
Method in brief: (§3)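 Human platelets were pretreated 1 min with Go6976 1 μM or DMSO vehicle, then stimulated with compound. Lysates were made in 2× SDS sample buffer and boiled, then run on SDS-PAGE and nitrocellulose blots. Probes were phospho-specific antibodies (PKC substrates, Akt Ser308, MARCKS, VASP, p38) with chemiluminescent detection. GAPDH was the loading control.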

[15] = biological target: T1, Protein kinase C (PKC) (Homo sapiens); assay: Activation of PKC in human platelet assessed as reduction in phosphorylation of MARCK at 0.1 uM in presence of PKCalpha/beta inhibitor Go6976 measured after 10 mins by Western blot analysis; method in brief: as §3
[16] = biological target: T1, Protein kinase C (PKC) (Homo sapiens); assay: Activation of PKC in human platelet assessed as reduction in phosphorylation of AKT at ser-308 at 0.1 uM in presence of PKCalpha/beta inhibitor Go6976 measured after 10 mins by Western blot analysis; method in brief: as §3
[17] = biological target: T1, Protein kinase C (PKC) (Homo sapiens); assay: Activation of PKC in human platelet assessed as reduction in phosphorylation of VASP at 0.1 uM in presence of PKCalpha/beta inhibitor Go6976 measured after 10 mins by Western blot analysis; method in brief: as §3
[18] = biological target: T1, Protein kinase C (PKC) (Homo sapiens); assay: Activation of PKC in human platelet assessed as reduction in phosphorylation of p38 at 0.1 in presence of PKCalpha/beta inhibitor Go6976 measured after 10 mins by Western blot analysis; method in brief: as §3
[19] = biological target: Protein kinase C theta type (Homo sapiens) (UniProt Q04759); assay: Induction of PKC-theta translocation from cytosol to plasma membrane in human platelet at 0.1 uM measured after 1 min by Western blot analysis; method in brief: as §2
Sequence of Protein kinase C theta type (Homo sapiens) (Q04759 whole entry, looked up): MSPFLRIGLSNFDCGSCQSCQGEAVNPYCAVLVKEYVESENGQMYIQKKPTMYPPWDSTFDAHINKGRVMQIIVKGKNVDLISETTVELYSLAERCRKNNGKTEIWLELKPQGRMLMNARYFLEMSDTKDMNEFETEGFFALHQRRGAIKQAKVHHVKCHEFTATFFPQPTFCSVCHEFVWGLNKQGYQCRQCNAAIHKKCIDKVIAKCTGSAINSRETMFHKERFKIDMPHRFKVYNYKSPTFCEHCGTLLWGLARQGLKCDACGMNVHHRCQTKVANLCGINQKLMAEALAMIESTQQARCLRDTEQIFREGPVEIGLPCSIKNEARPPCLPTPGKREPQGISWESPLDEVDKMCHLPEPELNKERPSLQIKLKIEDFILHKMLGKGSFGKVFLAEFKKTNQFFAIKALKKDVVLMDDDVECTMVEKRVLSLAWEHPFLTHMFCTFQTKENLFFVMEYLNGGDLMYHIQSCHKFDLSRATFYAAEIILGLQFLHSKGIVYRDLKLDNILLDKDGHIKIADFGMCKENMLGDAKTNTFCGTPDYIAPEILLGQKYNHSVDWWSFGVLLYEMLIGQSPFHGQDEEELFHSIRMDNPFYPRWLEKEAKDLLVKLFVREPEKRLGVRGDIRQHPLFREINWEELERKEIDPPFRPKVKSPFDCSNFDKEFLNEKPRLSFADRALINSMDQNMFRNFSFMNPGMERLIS

[20] = biological target: T1, Protein kinase C (PKC) (Homo sapiens); assay: Activation of PKC in human platelet assessed as increase in platelet secretion by measuring ATP release at 0.1 uM in presence of PKCalpha/beta inhibitor Go6976 measured after 5 mins by luciferin-luciferase assay
Method in brief: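 Washed human platelets at 3 × 10^8/mL in Tyrode's with Ca2+ 2 mM, glucose 11.1 mM and BSA 3.5 mg/mL. Pretreated 1 min with Go6976 1 μM or DMSO vehicle, then compound added. After 5 min at 37 °C, centrifuged at 4 °C; supernatant ATP quantified by luciferin–luciferase assay. Means ± SEM, n = 3.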

C=C1[C@H](OC(C)=O)CC(=O)C(C)(C)/C=C/[C@@H](C)C(=O)[C@@]2(OC(C)=O)C[C@@](C)(OC(C)=O)[C@H](OC(C)=O)[C@@H]2[C@H]1OC(C)=O
inactive: Activity [1]

CC(=O)O[C@@H]1[C@H]2[C@@H](OC(=O)c3ccccc3)[C@@H](C)C[C@]2(OC(C)=O)[C@@H](OC(C)=O)[C@]2(C)OC[C@]13C(=O)C=C[C@H](C(C)(C)OC(C)=O)[C@@H]23
inactive: Activity [1]

C/C=C(/C)C(=O)O[C@H]1C(C)=C[C@]23C(=O)[C@@H](C=C(CO)[C@@H](O)[C@]12O)[C@H]1[C@@H](C[C@H]3C)C1(C)C [INGENOL MEBUTATE]
0.0725 µM: EC50 (Protein kinase C (PKC))
active: Activity [2] | Activity [3] | Activity [4] | Activity [5] | Activity [6] | Activity [7] | Activity [8] | Activity [9] | Activity [10] | Activity [11] | Activity [12]

C=C1[C@H](OC(C)=O)CC(=O)C(C)(C)/C=C/[C@@H](C)C(=O)[C@@]2(OC(C)=O)C[C@@](C)(OC(=O)c3ccccc3)[C@H](OC(C)=O)[C@@H]2[C@H]1OC(C)=O
inactive: Activity [1]

CCCCCCCCCCCCCC(=O)O[C@@H]1[C@@H](C)[C@@]2(O)[C@@H](C=C(CO)C[C@]3(O)C(=O)C(C)=C[C@@H]23)[C@@H]2C(C)(C)[C@]12OC(C)=O
inactive: Activity [13] | Activity [14] | Activity [15] | Activity [16] | Activity [17] | Activity [18] | Activity [20]
active: Activity [2] | Activity [3] | Activity [4] | Activity [5] | Activity [6] | Activity [7] | Activity [8] | Activity [9] | Activity [10] | Activity [11] | Activity [12] | Activity [19]

C/C=C(/C)C(=O)OC[C@]1(C)[C@H]2[C@@H]3C=C(COC(C)=O)C[C@]4(O)C(=O)C(C)=C[C@H]4[C@@]3(O)[C@H](C)C[C@]21OC(=O)C(C)C
6.08 µM: EC50 (Protein kinase C (PKC))

C/C=C(/C)C(=O)O[C@H]1C(C)=C[C@]23C(=O)[C@@H](C=C(C)[C@@H](O)[C@]12O)[C@H]1[C@@H](C[C@H]3C)C1(C)C
5.04 µM: EC50 (Protein kinase C (PKC))
